Bioassay records: PubChem BioAssay, several laboratories
Hits are enriched below; roughly 1.9% of the tested compounds scored in any of these assays.
ROMK mod: modulates human ROMK potassium channel activity; P48048; Tet-inducible ROMK, thallium flux fluorescence; actives lie on both sides; B-score at 10 µM; 130,000 tested, 2% active; AID 1918;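 active = signal ratio slope over the read window, or its plate-corrected B-score, at least 3 SD from the plate mean, either direction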;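 also: B-score of the F/F0 ratio slope over 7 to 12 s after thallium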
Target sequence (P48048 whole entry, looked up): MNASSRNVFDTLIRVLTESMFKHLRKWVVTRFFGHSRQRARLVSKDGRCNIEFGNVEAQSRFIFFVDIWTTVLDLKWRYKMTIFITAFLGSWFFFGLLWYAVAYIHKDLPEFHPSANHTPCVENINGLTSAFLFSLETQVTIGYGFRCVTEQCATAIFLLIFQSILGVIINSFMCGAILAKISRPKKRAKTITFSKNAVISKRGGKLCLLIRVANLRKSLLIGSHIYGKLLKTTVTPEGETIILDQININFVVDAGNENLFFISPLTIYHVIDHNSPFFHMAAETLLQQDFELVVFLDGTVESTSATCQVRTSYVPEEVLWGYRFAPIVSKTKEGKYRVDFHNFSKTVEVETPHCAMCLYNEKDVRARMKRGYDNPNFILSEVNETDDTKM
MT stabilize HCS: microtubule stabilizers in HeLa cells; HeLa tubulin immunostaining HCS, 24 h; share of cells brighter than vehicle mean+2SD; % tubulin-high responders, % at 10 µM; 200,000 tested, 0.83% active; AID 2205;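 active = plate Z-score above 3 for both tubulin-high and condensed-nucleus cell shares, with cell loss under 80%, at 10 µM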;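 also: anti alpha tubulin signal scored within the nucleus-defined area of each cell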
b-catenin transl: modulators of beta-catenin nuclear translocation | HeLa beta-catenin nuclear translocation, immunofluorescence imaging | nuclear translocation activity, % at 5 µM | 190,000 tested, 0.3% active;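 active = nuclear translocation activity above 50% at 5 µM, with a well cell count of 50 or more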;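 also: per-cell ratio of nuclear to cytoplasmic median beta-catenin stain intensity; plate controls were DMSO negative control for no effect and GSK-3 inhibitor IX positive control for full effect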
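System: HeLa cells, endogenous beta-catenin; compound dosing: 5 µM primary single dose, 0.1% DMSO, 0.02–20 µM confirmation series; incubation: 24 h compound exposure at 37°C, 5% CO2; signal: beta-catenin immunofluorescence imaging with DAPI; evaluation: % activation, nuclear-to-cytoplasmic median beta-catenin signal ratio per cell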
ROMK retest: human ROMK channel modulation, retest confirmation; normalized thallium flux (F/F0 slope) at 10 µM; ROMK thallium flux, fluorescence ratio; stronger effect = lower value; 3,000 tested, 54% active; shares compounds with ROMK mod;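 active = Flux at 10 µM at least 3 SD below or above vehicle control mean in one or both replicates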
Numbers without * were called inactive.

For Clc1ccc2c(c1)C(c1cccs1)=NNC(c1cccnc1)=N2 the results were MT stabilize HCS 2 and b-catenin transl 0.
Screening Cc1cc(NC(=O)CSc2nc3cc(C(=O)NCCCOC(C)C)ccc3c(=O)n2Cc2ccco2)no1 returned ROMK mod 0.57, MT stabilize HCS 4 and b-catenin transl 0.
`CCC(C)(C)n1nnnc1C(C(C)C)N(CCCO)Cc1cc2cc(C)ccc2[nH]c1=O` (configuration not stated) gave MT stabilize HCS 6 and b-catenin transl 2.
COc1ccccc1-n1c(SCC(=O)OC(C)C)nc2cccnc21 was read as b-catenin transl 0.
`O=C(CCN1C(=O)/C(=C/c2ccccc2)SC1=S)NNC(=O)c1ccncc1` gave ROMK mod -0.88, MT stabilize HCS 3 and b-catenin transl -2.
COC(=O)CNC(=O)Cn1ccc2ccccc2c1=O was read as MT stabilize HCS 5 and b-catenin transl -4.
`Cc1c(CCOC(=O)CC23CC4CC(CC(C4)C2)C3)sc[n+]1CC(=O)c1ccc(Br)cc1` gave ROMK mod -6*, MT stabilize HCS 1, b-catenin transl 4 and ROMK retest 0.045*.
O=C(COc1ccccc1Br)NC1CCCC1 was read as MT stabilize HCS 3, b-catenin transl 0 and ROMK retest 0.069*.
`COc1ccc(Nc2cc(C)nc3nc(C)nn23)c(OC)c1` gave ROMK mod 0.73, MT stabilize HCS 3 and b-catenin transl -1.
Screening COc1cc(/C=C/c2ccc(O)cc2)cc(OC)c1 returned b-catenin transl 1.
Screening O=C(Nc1ccc(S(=O)(=O)N2CCCC2)cc1)C1CCCN1C(=O)c1cccs1 (configuration not stated) returned MT stabilize HCS 3 and b-catenin transl -1.
`COC(=O)c1c(C)[nH]c(C(=O)N2CCN(c3ccc(OC)cc3)CC2)c1C` gave ROMK mod 0.033, MT stabilize HCS 4 and b-catenin transl -1.
Screening COc1ccccc1NS(=O)(=O)c1cc(NC(=O)CCC(=O)c2cccs2)ccc1Cl returned ROMK mod -1.5, MT stabilize HCS 2 and b-catenin transl 0.
For Cc1nc(=S)n(-c2ccccc2)[nH]1 the results were MT stabilize HCS 3 and b-catenin transl 0.
Cc1cccc(N2CCN(C(=O)CC(NC(=O)c3ccccc3Cl)c3ccccc3)CC2)c1C (configuration not stated) was read as ROMK mod -4.7*, MT stabilize HCS 2 and ROMK retest 0.054*.
Screening CN=C(Nc1cc(Cl)ccc1Cl)SC1CC(=O)N(c2ccc(C(=O)OC)cc2)C1=O (configuration not stated) returned MT stabilize HCS 3 and b-catenin transl -1.
Screening CCNc1ncnc2c1cnn2C returned ROMK mod 0.98, MT stabilize HCS 3 and b-catenin transl 4.
Screening CC(c1ccccc1)N1C(=O)CC(Sc2ncccc2C(=O)O)C1=O (configuration not stated) returned ROMK mod 0.9*, MT stabilize HCS 3, b-catenin transl 2 and ROMK retest 0.087.
C/C(=N/NC(=O)CNC(=O)c1ccccn1)c1cccc([N+](=O)[O-])c1 was read as ROMK mod -0.14, MT stabilize HCS 2 and b-catenin transl -1.
O=C(CSc1nnc(Cc2cccs2)n1Cc1ccco1)Nc1ccc(Br)cc1 was read as ROMK mod -2.9*, MT stabilize HCS 6 and ROMK retest inconclusive.
Screening CC(C)CNC(=O)COC(=O)c1n[nH]c2ccccc12 returned ROMK mod 0.03, MT stabilize HCS 3 and b-catenin transl 0.
CCCCNC(=O)c1ccc(CS(=O)(=O)c2cccc(C(F)(F)F)c2)o1 was read as MT stabilize HCS 2 and b-catenin transl -3.
`COc1ccc(CN(C)c2ncnc(N)n2)cc1` gave ROMK mod -0.49 and MT stabilize HCS 1.
CCCn1c(NC(=O)c2cccc(S(=O)(=O)N3CCCC3)c2)nc2ccccc21 was read as MT stabilize HCS 23, b-catenin transl -6 and ROMK retest 0.083.
For COC(=O)CN1C(c2cccc(Cl)c2)=Nc2ccc(Cl)cc2C1c1ccccc1 (configuration not stated) the results were MT stabilize HCS 8, b-catenin transl 2 and ROMK retest 0.055*.
Screening CCCCCn1c2c(c(=N)c3ccccc31)CCC2 returned ROMK mod -1.4 and b-catenin transl 1.
For CC1=Nc2ccccc2N=C(NC(=O)CN2CCN(c3ccc(F)cc3)CC2)C1c1ccccc1 (configuration not stated) the results were b-catenin transl 2.
Screening CC(C)CC1(C)N=C(c2ccccc2)C(=S)N1 (configuration not stated) returned ROMK mod -3.2*, MT stabilize HCS 3, b-catenin transl -1 and ROMK retest 0.057*.
Screening S=C(NCCc1ccccc1)N1CCN(C23CC4CC(CC(C4)C2)C3)CC1 returned ROMK mod -7.9*, MT stabilize HCS 2, b-catenin transl -3 and ROMK retest inconclusive.
`O=C(C[n+]1cc2ccccc2c2ccccc21)c1ccccc1` gave ROMK mod -3.8*, MT stabilize HCS 1, b-catenin transl 0 and ROMK retest 0.057*.
Screening Cc1cc(-c2nc(C)c(-c3nnc(SCC(=O)Nc4ccc(Cl)cc4)n3C)s2)no1 returned ROMK mod 0.25 and b-catenin transl -1.
For CC12CCC(c3c(C(=O)Nc4nccs4)nn(-c4ccccc4)c31)C2(C)C (configuration not stated) the results were MT stabilize HCS 5 and b-catenin transl -6.
Screening Cc1cccc(C(=O)N[C@H](C(=O)Nc2nccs2)C(C)C)c1 returned MT stabilize HCS 7 and b-catenin transl -4.
For Fc1ccccc1-c1nc(NCCCN2CCOCC2)c2ccccc2n1 the results were ROMK mod -1.3, MT stabilize HCS 3 and b-catenin transl -4.
Screening COc1ccccc1-c1cc(-c2ccccc2)nc(SC(C(N)=O)c2ccccc2)c1C#N (configuration not stated) returned ROMK mod 0.12, MT stabilize HCS 3 and b-catenin transl 4.
Screening O=C(O)COc1ccccc1/C=N/NC(=O)c1cc2ccccc2cc1O returned b-catenin transl 2.
Cc1cc(Cl)ccc1OCCCC(=O)OCC(=O)c1c(N)n(C)c(=O)n(C)c1=O was read as b-catenin transl 1.
`CC(C)N1CCN(Cc2ccccc2-c2ccco2)CC1CCO` (configuration not stated) gave ROMK mod -0.57, MT stabilize HCS 2 and b-catenin transl 3.
O=c1[nH]c2ccc(NC(=S)NCCc3ccccc3)cc2[nH]1 was read as b-catenin transl 0.
Screening Cc1ccccc1CNc1ccc(C(CC(N)=O)NC(=O)c2ccccc2)cc1[N+](=O)[O-] (configuration not stated) returned b-catenin transl -1.
COc1ccc(OC)c(C2C(C(=O)c3ccccc3)=C(C)Nc3nc4ccccc4n32)c1 (configuration not stated) was read as ROMK mod 2.5*, MT stabilize HCS 6, b-catenin transl 0 and ROMK retest 0.068*.
For CCCCc1ccc(NC(=S)NCCc2ccc(F)cc2)cc1 the results were ROMK mod -0.6, MT stabilize HCS 4 and b-catenin transl 0.
